Results reported in ChEMBL document CHEMBL1143420, “Distribution of suramin, an antitrypanosomal drug, across the blood-brain and blood-cerebrospinal fluid interfaces in wild-type and P-glycoprotein transporter-deficient mice” (Antimicrob Agents Chemother, 2007).
One block for each compound: values may come before it.

How the values were obtained:
[1] = Biodistribution in perfused BALB/c mouse choroid plexus assessed as tritiated drug level after 2.5 mins in presence of phenylarsine oxide relative to control; format: ADME, organism-based; details: in vivo
How it was run: (§1)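 Mice were perfused with artificial plasma for 4 min, then decapitated. The IVth ventricle choroid plexus was excised and preincubated 10 min in artificial CSF at 37°C. […] BALB/c tissue also received 150 µM phenylarsine oxide in 0.05% DMSO, or 0.05% DMSO alone.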

[2] = Biodistribution in perfused wild type FVB Mdr1a/Mdr1b positive mouse choroid plexus assessed as tritiated drug level after 30 mins relative to control; format: ADME, organism-based; details: in vivo, 0.5 h; how it was run: as §1
[3] = Biodistribution in perfused BALB/c mouse choroid plexus assessed as drug accumulation after 2.5 mins in presence of DMSO; format: ADME, organism-based; details: in vivo; how it was run: as §1
[4] = Biodistribution in perfused FVB Mdr1a/Mdr1b deficient mouse choroid plexus assessed as drug accumulation after 30 mins; format: ADME, organism-based; details: in vivo, 0.5 h; how it was run: as §1
[5] = Biodistribution in perfused wild type FVB Mdr1a/Mdr1b positive mouse choroid plexus assessed as drug accumulation after 2.5 mins; format: ADME, organism-based; details: in vivo; how it was run: as §1
[6] = Biodistribution in wild type FVB Mdr1a/Mdr1b positive mouse pineal gland assessed as tritiated drug level at 150 uM perfusion after 30 mins by capillary depletion assay; format: ADME, organism-based; details: in vivo, other, 0.5 h
How it was run: (§2)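 The method compared multiple-time CNS uptake in Mdr1a/Mdr1b+/+ and –/– FVB male mice (about 25 g; genotype confirmed by PCR). […] Regional dpm/g was expressed relative to plasma (RTissue%). 3-4 mice per point. Genotypes were compared by Student's t test.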

[7] = Biodistribution in perfused BALB/c mouse choroid plexus assessed as tritiated drug level after 2.5 mins in presence of DMSO relative to control; format: ADME, organism-based; details: in vivo; how it was run: as §1
[8] = Biodistribution in BALB/c mouse choroid plexus assessed as tritiated drug level at 150 uM perfusion after 10 mins by capillary depletion assay in presence of DMSO; format: ADME, organism-based; details: in vivo, other
How it was run: (§3)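 BALB/c mice were perfused in situ via the heart at 5 ml/min. A 10-min preperfusion used either 150 µM phenylarsine oxide in 0.05% DMSO (final) or a 0.05% DMSO control. […] Brain regions were sampled and counted by liquid scintillation. Results are RTissue% as mean ± SEM.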

[9] = Biodistribution in BALB/c mouse 4th ventricle choroid plexus assessed as tritiated drug level at 5 ml/min perfusion after 30 min; format: ADME, organism-based; details: in vivo, other, 0.5 h
How it was run: (§4)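 BALB/c mice were anesthetized (medetomidine 2 mg/kg, ketamine 150 mg/kg), heparinized, and perfused via the left ventricle at 5 ml/min with oxygenated artificial plasma (Krebs-Henseleit base, 1 g/liter BSA, 37°C). […] Tissue dpm/g was expressed as % of plasma dpm/ml (RTissue%). 3-4 mice per point.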

[10] = Biodistribution in perfused BALB/c mouse choroid plexus assessed as drug accumulation after 2.5 mins in presence of phenylarsine oxide; format: ADME, organism-based; details: in vivo; how it was run: as §1
[11] = Biodistribution in BALB/c mouse pineal gland assessed as tritiated drug level at 5 ml/min perfusion after 30 min; format: ADME, organism-based; details: in vivo, other, 0.5 h; how it was run: as §4
[12] = Biodistribution in FVB Mdr1a/Mdr1b deficient mouse pineal gland assessed as tritiated drug level at 150 uM perfusion after 30 mins by capillary depletion assay; format: ADME, organism-based; details: in vivo, other, 0.5 h; how it was run: as §2
[13] = Biodistribution in wild type FVB Mdr1a/Mdr1b positive mouse choroid plexus assessed as tritiated drug level at 150 uM perfusion after 30 mins by capillary depletion assay; format: ADME, organism-based; details: in vivo, other, 0.5 h; how it was run: as §2
[14] = Biodistribution in perfused FVB Mdr1a/Mdr1b deficient mouse choroid plexus assessed as tritiated drug level after 30 mins relative to control; format: ADME, organism-based; details: in vivo, 0.5 h; how it was run: as §1
[15] = Biodistribution in FVB Mdr1a/Mdr1b deficient mouse choroid plexus assessed as tritiated drug level at 150 uM perfusion after 30 mins by capillary depletion assay; format: ADME, organism-based; details: in vivo, other, 0.5 h; how it was run: as §2
[16] = Protein binding in mouse plasma assessed as tritiated drug level; format: ADME, cell-free; details: read-out: PPB (converted)
How it was run: (§5)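 [3H]suramin (0.14 µCi) was dissolved in 0.7 ml of warmed artificial plasma, mouse plasma, or reconstituted human plasma. Binding was measured by centrifugal ultrafiltration. Mouse plasma came from heparinized cardiac blood of male FVB mice, spun at 5,400 x g for 10 min. Human plasma was lyophilized citrated plasma. Protein retention by the filter was checked by the Lowry method.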

[17] = Biodistribution in perfused wild type FVB Mdr1a/Mdr1b positive mouse choroid plexus assessed as tritiated drug level after 2.5 mins relative to control; format: ADME, organism-based; details: in vivo; how it was run: as §1
[18] = Biodistribution in perfused wild type FVB Mdr1a/Mdr1b positive mouse choroid plexus assessed as drug accumulation after 30 mins; format: ADME, organism-based; details: in vivo, 0.5 h; how it was run: as §1
[19] = Biodistribution in FVB Mdr1a/Mdr1b deficient mouse pituitary gland assessed as tritiated drug level at 150 uM perfusion after 30 mins by capillary depletion assay; format: ADME, organism-based; details: in vivo, other, 0.5 h; how it was run: as §2
[20] = Biodistribution in BALB/c mouse pituitary gland assessed as tritiated drug level at 5 ml/min perfusion after 30 min; format: ADME, organism-based; details: in vivo, other, 0.5 h; how it was run: as §4
[21] = Partition coefficient of the compound; details: octanol/water
[22] = Biodistribution in perfused FVB Mdr1a/Mdr1b deficient mouse choroid plexus assessed as drug accumulation after 2.5 mins; format: ADME, organism-based; details: in vivo; how it was run: as §1
[23] = Biodistribution in perfused FVB Mdr1a/Mdr1b deficient mouse choroid plexus assessed as tritiated drug level after 2.5 mins relative to control; format: ADME, organism-based; details: in vivo; how it was run: as §1
[24] = Biodistribution in wild type FVB Mdr1a/Mdr1b positive mouse pituitary gland assessed as tritiated drug level at 150 uM perfusion after 30 mins by capillary depletion assay; format: ADME, organism-based; details: in vivo, other, 0.5 h; how it was run: as §2
[25] = Protein binding in human plasma assessed as tritiated drug level; format: ADME, cell-free; details: read-out: PPB (converted); how it was run: as §5
[26] = Protein binding in artificial plasma assessed as tritiated drug level; format: ADME, cell-free; details: read-out: PPB (converted); how it was run: as §5
[27] = Biodistribution in wild type FVB Mdr1a/Mdr1b positive mouse caudate putamen assessed as tritiated drug level at 150 uM perfusion after 30 mins by capillary depletion assay; format: ADME, organism-based; details: in vivo, other, 0.5 h; how it was run: as §2
Hypothalamus [28] = test: Biodistribution in wild type FVB Mdr1a/Mdr1b positive mouse hypothalamus assessed as tritiated drug level at 150 uM perfusion after 30 mins by capillary depletion assay; format: ADME, organism-based; details: in vivo, other, 0.5 h; how it was run: as §2
[29] = Biodistribution in wild type FVB Mdr1a/Mdr1b positive mouse brain 4th ventricle choroid plexus assessed as tritiated drug level at 150 uM perfusion after 30 mins by capillary depletion assay; format: ADME, organism-based; details: in vivo, other, 0.5 h; how it was run: as §2
Thalamus [30] = test: Biodistribution in FVB Mdr1a/Mdr1b deficient mouse thalamus assessed as tritiated drug level at 150 uM perfusion after 30 mins by capillary depletion assay; format: ADME, organism-based; details: in vivo, other, 0.5 h; how it was run: as §2
Cerebellum = test: Biodistribution in FVB Mdr1a/Mdr1b deficient mouse cerebellum assessed as tritiated drug level at 150 uM perfusion after 30 mins by capillary depletion assay; format: ADME, organism-based; details: in vivo, other, 0.5 h; how it was run: as §2
[31] = Biodistribution in FVB Mdr1a/Mdr1b deficient mouse caudate putamen assessed as tritiated drug level at 150 uM perfusion after 30 mins by capillary depletion assay; format: ADME, organism-based; details: in vivo, other, 0.5 h; how it was run: as §2
Thalamus [32] = test: Biodistribution in BALB/c mouse thalamus assessed as tritiated drug level at 150 uM perfusion after 10 mins by capillary depletion assay in presence of phenylarsine ocide; format: ADME, organism-based; details: in vivo, other; how it was run: as §3
Hypothalamus [33] = test: Biodistribution in FVB Mdr1a/Mdr1b deficient mouse hypothalamus assessed as tritiated drug level at 150 uM perfusion after 30 mins by capillary depletion assay; format: ADME, organism-based; details: in vivo, other, 0.5 h; how it was run: as §2
Mus musculus = species on record: Mus musculus; test: Drug uptake in BALB/c mouse assessed as tritiated drug level at 5 ml/min perfusion after 10 min relative to [14C]sucrose; format: ADME, organism-based; details: in vivo, other
[34] = Biodistribution in FVB Mdr1a/Mdr1b deficient mouse frontal cortex assessed as tritiated drug level at 150 uM perfusion after 30 mins by capillary depletion assay; format: ADME, organism-based; details: in vivo, other, 0.5 h; how it was run: as §2

- Drug uptake [1]: 13%
- Drug uptake [2]: 27.2%
- Drug uptake [3]: 6.7%
- Drug uptake [4]: 26.6%
- Drug uptake [5]: 8.6%
- Drug uptake [6]: 263%
- Drug uptake [7]: 7.4%
- Drug uptake [8]: 99.4%
- Drug uptake [9]: 163%
- Drug uptake [10]: 11.4%
- Drug uptake [11]: 388%
- Drug uptake [12]: 437%
- Drug uptake [13]: 100%
- Drug uptake [14]: 29.3%
- Drug uptake [15]: 97%
- fraction unbound [16]: 0.03
- Drug uptake [17]: 9.5%
- Drug uptake [18]: 25.3%
- Drug uptake [19]: 57%
- Drug uptake [20]: 39%
- partition coefficient [21]: 0.00023
- Drug uptake [22]: 10.9%
- Drug uptake [23]: 12.5%
- Drug uptake [24]: 46%
- fraction unbound [25]: 0.006
- fraction unbound [26]: 0.047
SMILES: Cc1ccc(C(=O)Nc2ccc(S(=O)(=O)O)c3cc(S(=O)(=O)O)cc(S(=O)(=O)O)c23)cc1NC(=O)c1cccc(NC(=O)Nc2cccc(C(=O)Nc3cc(C(=O)Nc4ccc(S(=O)(=O)O)c5cc(S(=O)(=O)O)cc(S(=O)(=O)O)c45)ccc3C)c2)c1 [SURAMIN]

- Drug uptake [27]: 1.1%
- Drug uptake [1]: 1.6%
- Drug uptake (Hypothalamus [28]): 2.2%
- Drug uptake [2]: 2.1%
- Drug uptake [29]: 83.2%
- Drug uptake [6]: 54.4%
- Drug uptake [7]: 0.7%
- Drug uptake (Thalamus [30]): 3.4%
- Drug uptake [14]: 2.6%
- Drug uptake [17]: 0.9%
- Drug uptake (Cerebellum): 2.5%
- Drug uptake [31]: 2.5%
- Drug uptake (Hypothalamus [33]): 5.8%
- Drug uptake (Mus musculus): 1.56%
- Drug uptake [34]: 2.5%
- Drug uptake [23]: 1.8%
- Drug uptake [24]: 80.4%
SMILES: OC[C@H]1O[C@@](CO)(O[C@H]2O[C@H](CO)[C@@H](O)[C@H](O)[C@H]2O)[C@@H](O)[C@@H]1O [SUCROSE]
- Activity (Thalamus [32]): 2.2%
